Screens (PubChem BioAssay)
Most compounds without a hit are left out; they make up all but 3.1% or so of the library.
core dimer inh: blocks dimerization of HCV core protein. TR-FRET GST/Flag-core106 dimerization, 1536-well. inhibition, % at 5 µM. 300,000 compounds, 0.33% hits. AID 1899;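 active = inhibition above the mean of all tested compounds plus 3 SD, set per screening campaign, cut at about 45% in these data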
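Test system: GST/Flag-tagged HCV core106 proteins; Medium: KF-containing HEPES buffer, pH 7.45, DTT, CHAPS, BSA; Times: compound-protein-antibody incubation 4 h at 22.5 °C; Detection: TR-FRET 671 and 617 nm emission; Benchmarks: wells lacking GST-core106 and wells with excess unlabelled core106.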
PP5 inh: inhibitors of human protein phosphatase 5 (PP5); inhibition, % at 6.7 µM; 320,000 compounds, 0.18% hits; purified PP5c, OMFP substrate fluorescence; AID 1987;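 active = inhibition above the campaign's mean inhibition across all tested compounds plus 3 SD, cut at about 9.5% in these data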
Myeloid diff 2: promotes myeloid progenitor differentiation. ER-HoxA9 myeloid progenitors, lysozyme-GFP differentiation, flow cytometry. 360,000 compounds, 1% hits. AID 624256. calls only at 10 µM;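 active = normalized GFP-positive differentiation at or above the plate's own cutoff, the solvent-only control mean plus 3 SD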;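 also: cells exposed to compound for four days before flow analysis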
PP1 counter: PP1-alpha (human) inhibition in PP5 counter-screen; P62136; purified PP1alpha, OMFP fluorescence; inhibition, % at 6.7 µM; 320,000 compounds, 0.9% hits; AID 2235;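 active = inhibition above the mean inhibition of all tested compounds plus 3 SD, computed separately for each screening campaign, cut at about 15% in these data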
Target sequence (P62136 whole entry, looked up): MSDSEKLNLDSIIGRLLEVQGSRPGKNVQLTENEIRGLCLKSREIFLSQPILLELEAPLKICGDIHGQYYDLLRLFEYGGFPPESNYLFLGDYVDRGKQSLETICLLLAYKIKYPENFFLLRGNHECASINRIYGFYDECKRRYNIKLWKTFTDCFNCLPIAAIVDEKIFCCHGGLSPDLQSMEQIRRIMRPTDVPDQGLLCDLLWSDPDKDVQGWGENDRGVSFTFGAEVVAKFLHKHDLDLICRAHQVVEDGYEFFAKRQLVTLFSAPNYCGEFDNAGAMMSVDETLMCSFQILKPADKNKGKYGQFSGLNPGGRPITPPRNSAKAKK
NadD inh: inhibitors of Staphylococcus aureus NadD | purified NadD enzyme, colorimetric absorbance read-out | inhibition, % at 20 µM | 360,000 compounds, 0.78% hits | AID 602399; in the data active = inhibition above about 26%
CTSL1 counter: cathepsin L1 inhibition, PFM18AAP counter-screen. recombinant F. hepatica cathepsin L1, Z-Leu-Arg-MCA fluorescence. inhibition, % at 5.96 µM. AID 1906. 300,000 compounds, 0.49% hits;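 active = inhibition above the mean of all tested compounds plus 3 SD, set per screening campaign, cut at about 17% in these data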
A number is an active result.

How did COC(=O)C(O)(c1c(C)[nH]n(-c2ccccc2)c1=O)C(F)(F)F (stereo unspecified) do in these assays?
core dimer inh: inactive; PP5 inh: inactive; Myeloid diff 2: inactive; PP1 counter: inactive; NadD inh: inactive; CTSL1 counter: 20

Results for CCOc1ccc(N=Cc2c(O)n(Cc3ccccc3)c(=S)[nH]c2=O)cc1 ?
core dimer inh: inactive; PP5 inh: inactive; Myeloid diff 2: inactive; PP1 counter: inactive; NadD inh: inactive; CTSL1 counter: inactive

How did C[n+]1ccc(-c2ccccc2)c2ccccc21 do in these assays?
core dimer inh: inactive; PP5 inh: inactive; Myeloid diff 2: active; PP1 counter: inactive; NadD inh: inactive; CTSL1 counter: inactive

What do the screens show for `CCOC(=O)C(NC(=O)CCl)(Nc1ccc(C(O)(C(=O)OCC)C(F)(F)F)cc1)C(F)(F)F` (stereo unspecified)?
core dimer inh: inactive; PP5 inh: inactive; Myeloid diff 2: inactive; PP1 counter: inactive; NadD inh: inactive; CTSL1 counter: 35

What do the screens show for `CCCCn1c(=O)c(C(=O)Nc2ccccc2C)c(O)c2ccccc21`?
core dimer inh: inactive; PP5 inh: inactive; Myeloid diff 2: inactive; PP1 counter: inactive; NadD inh: inactive; CTSL1 counter: inactive

What do the screens show for `O=C1NC(=O)N(CCc2ccc(F)cc2)C(=O)/C1=C/c1ccco1`?
core dimer inh: inactive; PP5 inh: inactive; Myeloid diff 2: inactive; PP1 counter: inactive; NadD inh: 34; CTSL1 counter: inactive

What do the screens show for `NC(Cc1cc(O)c(O)cc1O)C(=O)O` (stereo unspecified)?
core dimer inh: inactive; PP5 inh: inactive; PP1 counter: 69; CTSL1 counter: inactive

What do the screens show for `CCCCn1c(=O)c(C(=O)Nc2cnccn2)c(O)c2ccccc21`?
core dimer inh: inactive; PP5 inh: inactive; Myeloid diff 2: active; PP1 counter: inactive; NadD inh: inactive; CTSL1 counter: inactive

How did C1CCC(NC2CCCCC2)CC1 do in these assays?
PP5 inh: inactive; Myeloid diff 2: inactive; PP1 counter: inactive; NadD inh: inactive

Results for COc1ccccc1-c1cc(NC(C)=O)c2ncc(-c3ccccc3)n2c1 ?
Myeloid diff 2: inactive; NadD inh: inactive

Results for O=C1NC(=O)N(c2ccccc2)C(=O)/C1=C/c1ccc(Sc2ccccc2)o1 ?
core dimer inh: inactive; PP5 inh: inactive; Myeloid diff 2: inactive; PP1 counter: inactive; NadD inh: 37; CTSL1 counter: inactive

How did CNC1CCc2cc(OC)c(OC)c(OC)c2-c2ccc(SC)c(=O)cc21 (stereo unspecified) do in these assays?
Myeloid diff 2: inconclusive; NadD inh: inactive

How did COc1ccc(N2C(=O)C(=O)N(c3ccc(OC)cc3)P2(=O)N(CCCl)CCCl)cc1 do in these assays?
Myeloid diff 2: inactive; NadD inh: inactive

What do the screens show for `O=C1NC(=O)N(c2cccc(Cl)c2)C(=O)/C1=C\c1ccc(Sc2nc3ccccc3[nH]2)o1`?
core dimer inh: inactive; PP5 inh: inactive; Myeloid diff 2: inactive; PP1 counter: inactive; NadD inh: 65; CTSL1 counter: inactive

What do the screens show for `COC(=O)C1=C(c2cc3ccccc3s2)C[C@@H]2CC[C@H]1N2C(=O)N1CCCC1`?
core dimer inh: inactive; PP5 inh: inactive; Myeloid diff 2: inactive; PP1 counter: inactive; NadD inh: inactive; CTSL1 counter: inactive

What do the screens show for `Cc1ccc(S(=O)(=O)N2CC2(C)CCl)cc1` (stereo unspecified)?
core dimer inh: inactive; PP5 inh: inactive; Myeloid diff 2: inactive; PP1 counter: inactive; NadD inh: inactive; CTSL1 counter: 20

How did C#C[C@]1(O)[C@H](O)CC2C3CC[C@H]4C[C@@H](O)CC[C@]4(C)C3CC[C@@]21C (stereo partly specified) do in these assays?
Myeloid diff 2: active; NadD inh: inactive

How did O=C1NC(=S)NC(=O)C1=Cc1ccc2c(c1)CCN2CCCCl do in these assays?
core dimer inh: 65; PP5 inh: inactive; Myeloid diff 2: inactive; PP1 counter: inactive; NadD inh: 53; CTSL1 counter: inactive

How did O=C1NC(=O)N(c2ccccc2F)C(=O)/C1=C/c1ccc(Sc2nc3ccccc3[nH]2)o1 do in these assays?
core dimer inh: inactive; PP5 inh: inactive; Myeloid diff 2: inactive; PP1 counter: inactive; NadD inh: 45; CTSL1 counter: inactive
